# Key:
# [1] = Growth inhibition of human M14 cells at 10 uM after 48 hrs by SRB assay relative to control; type: functional; details: M14, 48 h, read-out: GI
# How it was run: (§1)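 NCI 60-cell-line panel, nine tumor subpanels; compounds tested at a single dose of 10 μM in the primary screen.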
# [2] = tested on: Cancer cell lines; assay: Potency index, ratio of 5-fluorouracil GI50 to compound GI50 for human colon cancer cells; type: functional
# How it was run: (§2)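 GI50 for each cell line came from NCI panel testing over a 5-log dose range, with 5-fluorouracil tested alongside as the reference drug. The index relates the 5-fluorouracil GI50 to the compound GI50 within each tumour subpanel.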
# [3] = Growth inhibition of human NCI-H460 cells at 10 uM after 48 hrs by SRB assay relative to control; type: functional; details: NCI-H460, 48 h, read-out: GI; how it was run: as §1
# [4] = tested on: Cancer cell lines; assay: Potency index, ratio of 5-fluorouracil GI50 to compound GI50 for human prostate cancer cells; type: functional; how it was run: as §2
# [5] = tested on: Cancer cell lines; assay: Potency index, ratio of 5-fluorouracil GI50 to compound GI50 for human non-small cell lung cancer cells; type: functional; how it was run: as §2
# [6] = Growth inhibition of human UACC62 cells at 10 uM after 48 hrs by SRB assay relative to control; type: functional; details: UACC-62, 48 h, read-out: GI
# How it was run: (§3)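 Primary screen across the full NCI 60 human tumour cell line panel, which covers nine tumour subpanels. A single dose of 10 μM was applied to each line, and growth was recorded for each cell line.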
# [7] = Growth inhibition of human MDA-MB-231 cells at 10 uM after 48 hrs by SRB assay relative to control; type: functional; details: MDA-MB-231, 48 h, read-out: GI; how it was run: as §1
# [8] = Growth inhibition of human KM12 cells at 10 uM after 48 hrs by SRB assay relative to control; type: functional; details: KM12, 48 h, read-out: GI; how it was run: as §1
# [9] = Growth inhibition of human U251 cells at 10 uM after 48 hrs by SRB assay relative to control; type: functional; details: U-251, 48 h, read-out: GI; how it was run: as §3
# [10] = Growth inhibition of human PC3 cells at 10 uM after 48 hrs by SRB assay relative to control; type: functional; details: PC-3, 48 h, read-out: GI; how it was run: as §1
# [11] = Growth inhibition of human NCI-322M cells at 10 uM after 48 hrs by SRB assay relative to control; type: functional; details: read-out: GI; how it was run: as §1
# [12] = Growth inhibition of human SF295 cells at 10 uM after 48 hrs by SRB assay relative to control; type: functional; details: SF-295, 48 h, read-out: GI; how it was run: as §1
# [13] = tested on: Cancer cell lines; assay: Potency index, ratio of 5-fluorouracil GI50 to compound GI50 for human breast cancer cells; type: functional; how it was run: as §2
# [14] = tested on: Cancer cell lines; assay: Potency index, ratio of 5-fluorouracil GI50 to compound GI50 for human ovarian cancer cells; type: functional; how it was run: as §2
# [15] = Growth inhibition of human OVCAR8 cells at 10 uM after 48 hrs by SRB assay relative to control; type: functional; details: OVCAR-8, 48 h, read-out: GI; how it was run: as §1
# [16] = Growth inhibition of human Caki1 cells at 10 uM after 48 hrs by SRB assay relative to control; type: functional; details: CAKI-1, 48 h, read-out: GI; how it was run: as §1
# [17] = Growth inhibition of human SK-MEL-28 cells at 10 uM after 48 hrs by SRB assay relative to control; type: functional; details: SK-MEL-28, 48 h, read-out: GI; how it was run: as §3
# [18] = Growth inhibition of human IGROV1 cells at 10 uM after 48 hrs by SRB assay relative to control; type: functional; details: IGROV-1, 48 h, read-out: GI; how it was run: as §1
# [19] = Growth inhibition of human SW620 cells at 10 uM after 48 hrs by SRB assay relative to control; type: functional; details: SW-620, 48 h, read-out: GI; how it was run: as §3
# [20] = Growth inhibition of human leukemia cells after 48 hrs by SRB assay; type: functional; details: Leukemia cell
# How it was run: (§4)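 Follow-up NCI panel testing over a 5-log dose range for each cell line. GI50, TGI and LC50 were monitored, with 5-fluorouracil run as the positive control. Values are grouped by tumour subpanel.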
# [21] = Growth inhibition of human melanoma cells after 48 hrs by SRB assay; type: functional; details: Melanoma cell; how it was run: as §4
# [22] = Growth inhibition of human HOP92 cells at 10 uM after 48 hrs by SRB assay relative to control; type: functional; details: HOP-92, 48 h, read-out: GI; how it was run: as §1
# [23] = Growth inhibition of human breast cancer cells after 48 hrs by SRB assay; type: functional; details: Cancer cell lines; how it was run: as §4
# [24] = Growth inhibition of human HCT15 cells at 10 uM after 48 hrs by SRB assay relative to control; type: functional; details: HCT-15, 48 h, read-out: GI; how it was run: as §1
# [25] = tested on: Melanoma cell; assay: Potency index, ratio of 5-fluorouracil GI50 to compound GI50 for human melanoma cells; type: functional; how it was run: as §2
# [26] = Growth inhibition of human renal cancer cells after 48 hrs by SRB assay; type: functional; details: Cancer cell lines; how it was run: as §4
# [27] = Growth inhibition of human HT-29 cells at 10 uM after 48 hrs by SRB assay relative to control; type: functional; details: HT-29, 48 h, read-out: GI; how it was run: as §1
# [28] = Growth inhibition of human HCC2998 cells at 10 uM after 48 hrs by SRB assay relative to control; type: functional; details: HCC 2998, 48 h, read-out: GI; how it was run: as §1
# [29] = Growth inhibition of human RPMI8226 cells at 10 uM after 48 hrs by SRB assay relative to control; type: functional; details: RPMI-8226, 48 h, read-out: GI; how it was run: as §1
# [30] = molecular target: T1, Dihydrofolate reductase (Bos taurus, UniProt P00376); assay: Inhibition of bovine liver DHFR preincubated for 2 mins followed by addition of FH2 as substrate and NADPH
# T1 sequence (P00376 whole entry): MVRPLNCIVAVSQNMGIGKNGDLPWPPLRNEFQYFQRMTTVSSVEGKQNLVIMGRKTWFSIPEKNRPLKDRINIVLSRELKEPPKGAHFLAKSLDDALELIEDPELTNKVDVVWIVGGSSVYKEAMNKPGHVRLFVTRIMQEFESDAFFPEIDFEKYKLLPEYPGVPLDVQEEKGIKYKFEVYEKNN
# [31] = tested on: Cancer cell lines; assay: Potency index, ratio of 5-fluorouracil GI50 to compound GI50 for human renal cancer cells; type: functional; how it was run: as §2
# [32] = Growth inhibition of human MCF7 cells at 10 uM after 48 hrs by SRB assay relative to control; type: functional; details: MCF7, 48 h, read-out: GI; how it was run: as §1
# [33] = Growth inhibition of human prostate cancer cells after 48 hrs by SRB assay; type: functional; details: Cancer cell lines; how it was run: as §4
smiles,measurement,setting,value
COc1cc(CSc2nc3ccc(C)cc3c(=O)n2Cc2ccccc2)cc(OC)c1OC,inhibition of growth at 10 µM,[1],64.4%
same,RatioGI50,[2],10
same,inhibition of growth at 10 µM,[3],82.3%
same,RatioGI50,[4],10
same,RatioGI50,[5],10
same,inhibition of growth at 10 µM,[6],78.6%
same,inhibition of growth at 10 µM,[7],55.6%
same,inhibition of growth at 10 µM,[8],74.7%
same,inhibition of growth at 10 µM,[9],67%
same,inhibition of growth at 10 µM,[10],54.1%
same,inhibition of growth at 10 µM,[11],53.8%
same,inhibition of growth at 10 µM,[12],69%
same,RatioGI50,[13],10
same,RatioGI50,[14],10
same,inhibition of growth at 10 µM,[15],64.9%
same,inhibition of growth at 10 µM,[16],71.3%
same,inhibition of growth at 10 µM,[17],48%
same,inhibition of growth at 10 µM,[18],75.7%
same,inhibition of growth at 10 µM,[19],74.2%
same,GI50,[20],2400 nM
same,TGI,[20],85.2 µM
same,CC50,[20]; read-out: LC50 (the source's name),> 100 µM
same,GI50,[21],3.2 µM
same,LC50,[21],> 100 µM
same,TGI,[21],58.4 µM
same,inhibition of growth at 10 µM,[22],43.4%
same,GI50,[23],2800 nM
same,LC50,[23],> 100 µM
same,TGI,[23],47.5 µM
same,inhibition of growth at 10 µM,[24],70.8%
same,RatioGI50,[25],10
same,GI50,[26],4.3 µM
same,LC50,[26],97.9 µM
same,TGI,[26],61.4 µM
same,inhibition of growth at 10 µM,[27],89.5%
same,inhibition of growth at 10 µM,[28],57%
same,inhibition of growth at 10 µM,[29],46%
same,IC50,[30],1000 nM
same,RatioGI50,[31],10
same,inhibition of growth at 10 µM,[32],82%
same,GI50,[33],2900 nM
same,LC50 (concentration killing 50% of cells),[33],> 100 µM
same,TGI,[33],60.2 µM
